Experimental data taken from ChEMBL document CHEMBL4334552, “Discovery of BMS-986260, a Potent, Selective, and Orally Bioavailable TGFβR1 Inhibitor as an Immuno-oncology Agent” (ACS Med Chem Lett, 2020).
≈ marks a conversion by molar mass, not a printed value. Calls of active or inactive are those of the source. The rule behind the calls is not given here.

Tests used:
[1] = Clearance in Balb/C mouse at 5 mg/kg, iv; type: ADME, organism-based; conditions: in vivo
Method in brief: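 Male Balb/C mice, n = 3, dosed at 5 mg/kg iv or 10 mg/kg po. The vehicle was 70% 25 mM acetate buffer pH 4.0, 5% ethanol and 25% PEG 400.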

[2] = Intrinsic permeability in human Caco2 cells; type: ADME, cell-based; conditions: Caco-2
Phosphodiesterase 4 = Phosphodiesterase 4 (Homo sapiens, UniProt P27815+Q08499+Q07343+Q08493); test: Inhibition of PDE4 (unknown origin) by HTRF assay; type: protein assay
Cytochrome P450 1A2 = molecular target: T1, Cytochrome P450 1A2 (Homo sapiens, UniProt P05177); test: Induction of recombinant CYP1A2 (unknown origin) up to 24 microM; type: ADME; conditions: recombinant enzyme
T1 sequence (P05177 whole entry): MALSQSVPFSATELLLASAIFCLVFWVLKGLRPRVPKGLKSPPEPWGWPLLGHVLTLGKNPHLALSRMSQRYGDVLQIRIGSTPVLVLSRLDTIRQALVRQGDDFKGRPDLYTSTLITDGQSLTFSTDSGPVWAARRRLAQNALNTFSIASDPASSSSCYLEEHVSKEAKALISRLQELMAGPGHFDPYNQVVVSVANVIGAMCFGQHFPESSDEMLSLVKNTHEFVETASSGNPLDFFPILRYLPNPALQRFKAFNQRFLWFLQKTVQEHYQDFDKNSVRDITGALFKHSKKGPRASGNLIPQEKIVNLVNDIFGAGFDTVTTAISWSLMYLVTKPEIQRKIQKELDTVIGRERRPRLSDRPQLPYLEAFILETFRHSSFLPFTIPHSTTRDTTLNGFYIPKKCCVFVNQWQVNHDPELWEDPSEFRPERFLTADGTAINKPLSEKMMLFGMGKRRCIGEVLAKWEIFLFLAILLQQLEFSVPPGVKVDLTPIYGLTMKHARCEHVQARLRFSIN

[3] = Volume of distribution at steady state in Beagle dog at 1 mg/kg, iv; type: ADME, organism-based, Canis lupus familiaris; conditions: in vivo, read-out: Vdss
Method in brief: (§1)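 Male Beagle dogs (n = 2) were pretreated with pentagastrin and dosed iv at 1 mg/kg and po at 5 mg/kg. The oral vehicle was 5% ethanol, 45% PEG400 and 50% 25 mM acetate buffer pH 4.0. The iv vehicle was 5:45:50 EtOH/PEG400/saline at 1 mL/kg.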

[4] = Total AUC in Sprague Dawley rat at 10 mg/kg, po; type: ADME, organism-based; set-up: dose 10 mg/kg, route oral, time AUCmax; conditions: in vivo
Method in brief: (§2)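 Male Sprague–Dawley rats (n = 3) received a PEG400 solution iv at 5 mg/kg and po at 10 mg/kg.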

Salmonella typhimurium = test: Genotoxicity against Salmonella typhimurium by Ames test; type: toxicity, organism-based; conditions: salmonella enterica subsp. enterica serovar typhimurium
MC-38 = test: Antitumour activity against mouse MC38 cells allografted in C57Bl/6 mouse assessed as reduction in tumour growth at 3.75 mg/kg, po dosed every 3 days on and 4 days off treatment regime and cotreated with anti-PD1 at 10 mg/kg, ip every 4 days for 3 doses by digital caliper analysis; type: functional, organism-based
Method in brief: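 MC38 cells (0.1 mL at 1 × 10^7 cells/mL) were implanted subcutaneously in the right flank of C57/BL6 mice. Randomization was at about 100 mm3, typically day 5. Oral dosing ran 3 days on, 4 days off, over 28 days. Anti-PD-1 was given at 10 mg/kg IP every 4 days for three doses, with isotype MOPC-21 IgG1 as control on the same schedule.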

[5] = Half life in dog liver microsomes in presence of NADPH; type: ADME, Canis lupus familiaris, Microsome
[6] = Total AUC in Beagle dog at 5 mg/kg, po; type: ADME, organism-based, Canis lupus familiaris; set-up: dose 5 mg/kg, route oral, time AUCmax; conditions: in vivo; method in brief: as §1
[7] = Tmax in Balb/C mouse at 10 mg/kg, po; type: ADME, organism-based; conditions: in vivo
Method in brief: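 Male Balb/C mice (n = 3) dosed iv at 5 mg/kg and po at 10 mg/kg. Vehicle was 70% 25 mM acetate buffer pH 4.0, 5% ethanol and 25% PEG 400.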

[8] = Half life in mouse liver microsomes in presence of NADPH; type: ADME, Microsome
[9] = Aqueous solubility of the compound at pH 6.5; type: physicochemical; conditions: aqueous solution, read-out: solubility
[10] = Oral bioavailability in Beagle dog at 5 mg/kg; type: ADME, organism-based, Canis lupus familiaris; conditions: in vivo; method in brief: as §1
Cytochrome P450 3A4 = Cytochrome P450 3A4 (Homo sapiens, UniProt P08684); test: Inhibition of recombinant CYP3A4 (unknown origin); type: ADME
[11] = Cardiovascular toxicity in rat assessed as aortic pathology at 1 mg/kg, po for 10 days; type: organism-based; conditions: in vivo, 240 h
Method in brief: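 Exploratory toxicology studies of 10 days with daily oral dosing in rats and dogs. Cardiovascular findings, including valvulopathy and aortic pathology, were assessed.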

[12] = molecular target: T2, Nuclear receptor subfamily 1 group I member 2 (Homo sapiens, UniProt O75469); test: Activation of PXR (unknown origin)
T2 sequence (O75469 whole entry): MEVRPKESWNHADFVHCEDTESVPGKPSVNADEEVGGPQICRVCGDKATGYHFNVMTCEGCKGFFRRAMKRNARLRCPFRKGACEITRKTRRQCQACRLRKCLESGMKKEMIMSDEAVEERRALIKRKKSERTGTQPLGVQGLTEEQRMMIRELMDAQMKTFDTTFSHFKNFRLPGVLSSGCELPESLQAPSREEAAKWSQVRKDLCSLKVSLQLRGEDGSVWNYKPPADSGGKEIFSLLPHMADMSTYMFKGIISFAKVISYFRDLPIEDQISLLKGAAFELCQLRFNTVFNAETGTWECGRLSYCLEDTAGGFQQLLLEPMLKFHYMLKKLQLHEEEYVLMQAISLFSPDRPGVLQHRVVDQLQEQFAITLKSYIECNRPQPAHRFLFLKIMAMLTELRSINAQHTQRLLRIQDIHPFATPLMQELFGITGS

Cytochrome P450 2D6 = Cytochrome P450 2D6 (Homo sapiens, UniProt P10635); test: Inhibition of recombinant CYP2D6 (unknown origin); type: ADME
TGF-beta receptor type-1 = molecular target: T3, TGF-beta receptor type-1 (Homo sapiens, UniProt P36897); test: Inhibition of TGFbetaR1 in TGFbeta-stimulated human T cells assessed as reduction in SMAD3 phosphorylation preincubated for 1 hr followed by TGFbeta-stimulation for 90 mins by Alphalisa assay
T3 sequence (P36897 whole entry): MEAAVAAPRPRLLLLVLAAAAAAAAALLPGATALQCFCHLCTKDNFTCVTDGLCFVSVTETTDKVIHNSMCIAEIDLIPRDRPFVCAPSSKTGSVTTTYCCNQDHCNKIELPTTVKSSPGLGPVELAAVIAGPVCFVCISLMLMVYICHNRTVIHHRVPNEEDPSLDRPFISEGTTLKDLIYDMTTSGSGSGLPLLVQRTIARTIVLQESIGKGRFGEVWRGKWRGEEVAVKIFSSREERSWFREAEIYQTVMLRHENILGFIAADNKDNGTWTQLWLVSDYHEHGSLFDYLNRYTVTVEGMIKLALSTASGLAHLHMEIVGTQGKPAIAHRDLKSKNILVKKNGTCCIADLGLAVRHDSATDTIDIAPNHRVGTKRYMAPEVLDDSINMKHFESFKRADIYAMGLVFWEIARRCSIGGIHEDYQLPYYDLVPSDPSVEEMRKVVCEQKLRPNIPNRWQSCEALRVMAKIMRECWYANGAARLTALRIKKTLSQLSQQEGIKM

[13] = Oral bioavailability in Sprague Dawley rat at 10 mg/kg; type: ADME, organism-based; conditions: in vivo; method in brief: as §2

Chain of Cytochrome P450 2D6 (P10635 whole entry): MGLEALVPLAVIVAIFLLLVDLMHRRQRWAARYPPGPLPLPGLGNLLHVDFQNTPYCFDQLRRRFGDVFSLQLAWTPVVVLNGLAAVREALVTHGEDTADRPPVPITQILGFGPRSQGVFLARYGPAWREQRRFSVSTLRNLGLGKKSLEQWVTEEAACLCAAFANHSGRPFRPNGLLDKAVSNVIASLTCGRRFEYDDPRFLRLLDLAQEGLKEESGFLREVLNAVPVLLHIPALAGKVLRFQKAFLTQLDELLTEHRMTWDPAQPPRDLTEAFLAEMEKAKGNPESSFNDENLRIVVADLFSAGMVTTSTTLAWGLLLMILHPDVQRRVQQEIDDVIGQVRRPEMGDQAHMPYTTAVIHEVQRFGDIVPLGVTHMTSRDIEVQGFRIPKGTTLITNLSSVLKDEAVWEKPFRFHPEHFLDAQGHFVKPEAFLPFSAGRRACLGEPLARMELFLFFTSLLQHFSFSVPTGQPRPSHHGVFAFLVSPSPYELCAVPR
Chain of Cytochrome P450 3A4 (P08684 whole entry): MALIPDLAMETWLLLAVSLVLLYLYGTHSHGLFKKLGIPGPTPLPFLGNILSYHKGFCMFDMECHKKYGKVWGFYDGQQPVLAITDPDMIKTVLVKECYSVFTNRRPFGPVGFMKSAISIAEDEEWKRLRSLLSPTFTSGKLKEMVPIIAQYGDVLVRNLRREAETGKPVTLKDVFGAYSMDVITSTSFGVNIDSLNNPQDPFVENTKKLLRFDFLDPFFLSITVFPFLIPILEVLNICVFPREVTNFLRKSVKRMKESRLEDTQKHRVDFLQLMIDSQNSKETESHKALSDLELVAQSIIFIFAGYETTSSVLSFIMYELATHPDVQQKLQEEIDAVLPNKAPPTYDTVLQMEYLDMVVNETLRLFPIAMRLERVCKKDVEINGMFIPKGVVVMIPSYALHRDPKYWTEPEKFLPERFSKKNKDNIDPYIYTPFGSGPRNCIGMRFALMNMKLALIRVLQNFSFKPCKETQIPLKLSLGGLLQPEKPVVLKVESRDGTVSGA

## N#Cc1cnc2ccc(-c3c(-c4ccc(F)c(Cl)c4)ncn3CCO)nn12
[1]
  clearance: 8.3 mL/min/kg
[2]
  Papp: 27.2 ×10⁻⁶ cm/s
Phosphodiesterase 4
  IC50: 11 µM
Cytochrome P450 1A2
  Activity: Not Active
[3]
  Vd: 1.1 L/kg
[4]
  AUC: 90.8 µM·h
Salmonella typhimurium
  Activity: Non-Toxic
MC-38
  inhibition: Active
[5]
  half-life: 37 min
[6]
  AUC: 35 µM·h
[7]
  Tmax: 18 min
[8]
  half-life: 28 min
[9]
  solubility: 47 µg/mL (≈ 123 µM)
[10]
  bioavailability: 93%
Cytochrome P450 3A4
  IC50: > 20 µM
[11]
  Activity: Toxic
[12]
  EC50: > 24 µM
Cytochrome P450 2D6
  IC50: > 20 µM
TGF-beta receptor type-1
  IC50: 0.15 µM
[13]
  bioavailability: > 100%
